The list is not random: actives were taken first. Their share in the collection is about 0.74%.
RGS4-Gao reg = modulates binding of RGS4 to human Galphao | Multiplexed bead flow cytometry; actives lie on both sides | 220,000 tested, 0.33% active | P09471 | binding response (% of control), % at 10 µM | AID 1415; in the data active means binding response below about 49% or above about 150%; inactive means in between;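 further: fluorescent Galphao activated with aluminum fluoride binding bead-coupled RGS4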
Target sequence (P09471 whole entry, looked up): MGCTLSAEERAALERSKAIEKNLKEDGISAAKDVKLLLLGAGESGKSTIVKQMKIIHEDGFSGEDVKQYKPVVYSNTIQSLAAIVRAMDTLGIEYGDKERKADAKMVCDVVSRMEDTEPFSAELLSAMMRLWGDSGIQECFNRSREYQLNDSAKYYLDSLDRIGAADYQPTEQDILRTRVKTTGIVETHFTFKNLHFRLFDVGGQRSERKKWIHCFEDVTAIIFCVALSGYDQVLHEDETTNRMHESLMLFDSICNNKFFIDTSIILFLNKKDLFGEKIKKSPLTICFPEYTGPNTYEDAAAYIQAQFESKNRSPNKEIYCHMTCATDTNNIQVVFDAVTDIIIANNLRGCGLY
Biofilm kill mix = mixture kills Candida albicans biofilm cells. C. albicans biofilm persisters + clotrimazole, fluorescence viability; primary screen in compound mixtures of four per well. inhibition, % at 7.6 µM. 120,000 tested, 0.02% active;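 active means inhibition above 30.3% in the primary screen of four-compound pools, then above 30% when the compound was retested; inconclusive means passed the primary limit but could not be retested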;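 further: compounds exposed to preformed 24 h biofilms for 48 h; 0% = untreated biofilm control and 100% = clotrimazole plus chlorhexidine kill blank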
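Assay system: C. albicans biofilms / Medium: RPMI/MOPS medium, pH 7.0 / Schedule: biofilm formation 24 h, compound exposure 48 h, 37 °C / Measured by: Alamar Blue fluorescence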
RGS16-Gao = RGS16-Galphao interaction regulator (human); O15492+P09471; 220,000 tested, 0.38% active; binding response (% of control), % at 10 µM; bead-based flow cytometry RGS16-Galphao binding, fluorescence; actives lie on both sides;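 further: Galphao activated by GDP with aluminum fluoride before binding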
Target sequence (O15492 whole entry, looked up): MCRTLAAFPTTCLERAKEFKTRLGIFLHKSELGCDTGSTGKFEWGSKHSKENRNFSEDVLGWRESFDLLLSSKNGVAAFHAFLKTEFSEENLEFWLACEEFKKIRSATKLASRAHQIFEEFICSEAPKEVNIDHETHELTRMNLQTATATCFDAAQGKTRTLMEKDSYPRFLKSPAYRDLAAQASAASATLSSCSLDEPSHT
Target sequence (P09471 whole entry, looked up): as the sequence (P09471 whole entry, looked up) above
RGS7-Gao = human RGS7-Galphao interaction regulation. 220,000 tested, 0.35% active. Multiplexed bead flow cytometry, RGS7-Galphao binding; actives lie on both sides. AID 1439. binding response (% of control), % at 10 µM; in the data active means binding response below about 49% or above about 150%; inconclusive means no clear call, values can overlap the other calls; inactive means in between;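 further: fluorescent Galphao held in activated GDP-AlF4 state binding bead-coupled RGS7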
RGS8-Gao = modulates binding of RGS8 to human Galphao; AID 1423; 220,000 tested, 0.34% active; P09471; multiplexed bead flow cytometry; actives lie on both sides; response (percent of control binding), % at 10 µM; in the data active means response below about 60% or above about 140%; inactive means in between;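 further: Galphao activated as the GDP aluminium fluoride complex binding bead-coupled RGS8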
RGS4-Gao HTS = RGS4-Galphao interaction regulator (human); shares compounds with RGS16-Gao; multiplexed bead flow cytometry, RGS–Galpha-o binding; RGS4–Galpha-o binding response, % at 10 µM; 1,600 tested, 99% active; AID 1504;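 further: fluorescently labeled Galpha-o bound to GDP with aluminium fluoride binding biotinylated RGS beads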
Avidin counter = biotin-avidin bead binding disruption counter-screen | inhibition, % at 10 µM | streptavidin beads, fluorescein-biotin binding, flow cytometry | AID 1783 | 1,700 tested, under 10 active | shares compounds with RGS16-Gao;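 active means inhibition above 50%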;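 further: median green fluorescence of gated singlet beads compared with DMSO control wells; 0% = DMSO wells and 100% = complete loss of bead fluorescence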
RGS8-Gao confirm = RGS8-Galphao interaction regulation, single point confirmation; AID 1836; bead-based flow cytometry RGS8-Galphao binding, fluorescence; actives lie on both sides; shares compounds with RGS16-Gao; 1,700 tested, 3% active; binding response (% of control), % at 10 µM; in the data active means binding response below about 72% or above about 130%; inactive means in between;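 further: Galphao activated as GDP AlF4 complex before binding bead RGS8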
RGS7-Gao confirm = RGS7-Galphao interaction regulation, single point confirmation; shares compounds with RGS16-Gao; bead-based flow cytometry RGS7-Galphao binding; actives lie on both sides; response (percent of control binding), % at 10 µM; 1,700 tested, 7.8% active; in the data active means response below about 75% or above about 130%; inactive means in between;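 further: fluorescent Galphao activated with GDP and aluminum fluoride binding bead-coupled RGS7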
RGS16-Gao conf = RGS16-Galphao interaction regulation, single point confirmation | AID 1838 | 1,700 tested, 4% active | response (% of control binding), % at 10 µM | shares compounds with RGS16-Gao | bead-based flow cytometry, RGS16-Galphao binding; actives lie on both sides; in the data active means response below about 74% or above about 130%; inactive means in between;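 further: Galphao activated as the GDP aluminium fluoride complex binding bead-coupled RGS16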
RGS4-Gao confirm = confirmation of regulators of human RGS4-Galphao interaction | shares compounds with RGS16-Gao | RGS4-Galphao binding, multiplexed bead flow cytometry; actives lie on both sides | binding response (% of control), % at 10 µM | 1,700 tested, 4% active; in the data active means binding response below about 74% or above about 130%; inactive means in between
RGS19-Gao single = RGS19-Galphao interaction regulation, single point confirmation; shares compounds with RGS16-Gao; bead-based flow cytometry RGS19-Galphao binding; actives lie on both sides; response (percent of control binding), % at 10 µM; 1,700 tested, 5% active; in the data active means response below about 50% or above about 160%; inactive means in between;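 further: 100% = no compound control and 0% = blank background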
An asterisk follows results filed as active; i = inactive; u = inconclusive; x = no result given; [ ] = another dose, or the depositor's remark. Unless noted, how the calls were made is not given here.

SMILES	RGS4-Gao reg	Biofilm kill mix	RGS16-Gao	RGS7-Gao	RGS8-Gao	Avidin counter	RGS8-Gao confirm	RGS7-Gao confirm	RGS16-Gao conf	RGS4-Gao confirm	RGS19-Gao single	others
Cc1ccc(Cl)c(OC(=O)Cn2cnc3c2c(=O)n(C)c(=O)n3C)c1	88	0	87	101	95	x	x	x	x	x	x
C=CCNC(=S)NCc1cccnc1	112	-7	276*[activator]	112	128	1	102	102	104	104	91	RGS4-Gao HTS=112*
COc1ccc(-c2noc(CCC(=O)O)n2)cc1	95	19	94	95	96	x	x	x	x	x	x
Cn1c(=O)c2c(nc(OCC3COC(C)(C)O3)n2Cc2ccccc2F)n(C)c1=O (stereo unspecified)	165*[activator]	x	161	164*[activator]	145*[activator]	0	102	97	99	95	91
Cc1ccc(C2C3=C(CC(C)(C)CC3=O)Nc3onc(C)c32)cc1 (stereo unspecified)	147	x	141	136	x	-1	102	104	100	103	100
Cc1cc(NC(=O)c2ccco2)ccc1-n1cnnn1	101	x	104	105	96	x	x	x	x	x	x
COc1ccccc1-n1c(SCC(N)=O)nnc1-c1ccc(S(=O)(=O)N2CCCCC2)cc1	97	x	97	98	100	x	x	x	x	x	x
O=c1[nH]c(=O)n(Cc2ccccc2)c2c1C(C(F)(F)F)(C(F)(F)F)N=C(c1ccco1)N2	49*	x	42	45*	56*	-1	101	101	101	100	98
COc1ccc(N=C(N(C)C)P(=O)(N(C)C)N(C)C)cc1	138	x	i	126	150*[activator]	1	101	100	105	103	111	RGS4-Gao HTS=138*
O=S(=O)(Nc1ccccc1O)c1ccc(Cl)nc1	98	23	103	u	99	x	x	x	x	x	x
Cc1onc(-c2ccccc2Cl)c1C(=O)Nc1sc2c(c1C(N)=O)CCC(C)C2 (stereo unspecified)	103	6	105	105	99	x	x	x	x	x	x
COCC(=O)Nc1ccc(OC)c(Cl)c1	98	2	98	53	52*	-1	101	98	100	101	97	RGS4-Gao HTS=98*
CCCCOCP(=O)(CCCC)COCCCC	24*	x	-1	25*	32*	1	102	104	102	102	97
Cc1ccc(-c2nc3cccnc3s2)cc1NS(=O)(=O)c1ccc2c(c1)CCCC2	28*	14	29	32*	46*	0	104	102	103	104	107
O=C1CC(c2ccccc2)=Nc2ccccc2N1	103	x	97	100	101	x	x	x	x	x	x
NNc1nc2ccc(Cl)cc2s1	102	2	99	100	102	x	x	x	x	x	x
Cc1nc(Cl)c(C(=O)NCCC(C)C)c(C)c1[N+](=O)[O-]	105	13	178*[activator]	107	115	1	97	95	96	96	80	RGS4-Gao HTS=105*
FC(F)(F)c1nnc2ccc(N3CCCC3)nn12	103	x	106	104	102	x	x	x	x	x	x
CCCCNC(=O)CN(CCc1ccccc1)S(C)(=O)=O	169*[activator]	x	149	133	108	i	107	118	110	114	109
O=c1c2ccccc2nc(/C=C/c2ccc(O)cc2)n1CCc1ccccc1	99	17	101	99	101	x	x	x	x	x	x
O=C(CCNC(=O)c1ccccc1Cl)Nc1nnc(C2CC2)s1	96	2	101	102	97	x	x	x	x	x	x
COc1cccc2c(=O)cn[nH]c12	91	6	98	90	100	x	x	x	x	x	x
CC1(C)CC(=O)C=C(NNC(=O)c2ccccc2)C1	4.6*	16	8.0*	9.9*	14*	-1	103	103	103	103	96
Cc1ccc(S(=O)(=O)N(C)C)cc1NC(=O)c1c(-c2c(F)cccc2Cl)noc1C	100	5	103	u	101	x	x	x	x	x	x
Nc1ccc(-c2nc3ccc(N)cc3o2)cc1	50	x	40	1.9*	47*	0	106	105	108	103	105	RGS4-Gao HTS=50*
SMILES	RGS4-Gao reg	Biofilm kill mix	RGS16-Gao	RGS7-Gao	RGS8-Gao	Avidin counter	RGS8-Gao confirm	RGS7-Gao confirm	RGS16-Gao conf	RGS4-Gao confirm	RGS19-Gao single	others
Cc1ccc(C)c(NC(=S)c2ccc3ccccc3n2)c1	19*	18	2.2*	8.0*	15*	0	100	82	96	86	80
NC(=O)C1CCN(C(=O)Nc2csc3ccccc23)CC1	93	21	98	u	75	1	100	101	101	103	115
c1ccc(Nc2c(-c3ccco3)nc3ccccn23)cc1	95	15	95	94	99	x	x	x	x	x	x
Cc1cccc(N2C(=O)CS/C2=N\NC(=O)c2ccc(Br)cc2)c1C	103	8	112	106	106	x	x	x	x	x	x
CCOc1ccc(N2C(=O)/C(=C/c3cccs3)N(C)C2=S)cc1	100	8	104	105	102	x	x	x	x	x	x
CCOC(=O)c1sc(NC(=O)CSc2nnc(Cc3ccccc3)o2)c(C#N)c1C	101	x	19*	135	75	-1	70*	143*[activator]	51*	94	33*	RGS4-Gao HTS=101*
CCOc1ccc2sc(NS(=O)(=O)c3ccc(OC)c(OC)c3)nc2c1	x	x	x	x	x	0	101	102	99	99	107
N#Cc1c(NC(=O)C2CCCO2)sc2c1CCCCCC2 (stereo unspecified)	97	10	98	101	99	x	x	x	x	x	x
